≈ marks a conversion by molar mass, not a printed value.
Tests used:
Assay type in all cases: functional
P388 = experiment: Cytotoxicity against mouse P388 cells after 3 days by MTT assay; conditions: P388, 72 h, read-out: ED50 (the source's name)
Outline: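 P-388 cells in Fisher's medium with 10% heat-inactivated FCS at 37 °C, 5% CO2. Cultures set up at 1500 cells/well in 200 µL. Compounds added at eight concentrations in triplicate. After 3 days, cells counted by MTT: formazan dissolved in DMSO, absorbance at 540 nm. ED50 = concentration giving 50% absorbance reduction versus untreated cells.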

HT-29 = experiment: Cytotoxicity against human HT-29 cells after 6 days by MTT assay; conditions: HT-29, 144 h, read-out: ED50 (the source's name)
Outline: (§1)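 A549 grown in EMEM with Earle's salts, 0.1 mM nonessential amino acids and 10% heat-inactivated FCS; HT-29 in RPMI 1640 with 10% heat-inactivated FCS; 37 °C, 5% CO2. Seeded 1000 cells/well. Eight concentrations spanning a 128-fold range, triplicate. After 6 days, MTT (1 mg/mL) added for 5 h, formazan dissolved in DMSO, A540. ED50 = 50% absorbance reduction versus untreated cells.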

A549 = experiment: Cytotoxicity against human A549 cells after 6 days by MTT assay; conditions: A549, 144 h, read-out: ED50 (the source's name); outline: as §1

SMILES | EC50 (P388) [µg/mL] | EC50 (HT-29) [µg/mL] | EC50 (A549) [µg/mL]
C=Cc1cc(OC)c2oc(-c3ccc(O)c(OC)c3)cc2c1 [DEHYDROXYMETHYLAILANTHOIDOL] | > 50 | > 50 | > 50
CCCCCCCCC/C=C1\C(=O)O[C@@](C)(OC)[C@H]1O [LITSEAKOLIDE E] | 2.94 (≈ 10.3 µM) | 3.69 (≈ 13 µM) | 4.89 (≈ 17.2 µM)
CCCCCCCCC/C=C1/C(=O)O[C@@](C)(OC)[C@H]1O [LITSEAKOLIDE D] | 1.73 (≈ 6.08 µM) | 2 (≈ 7.03 µM) | 2.85 (≈ 10 µM)
C=C1OC(=O)/C(=C\CCCCCCCCCCC)[C@@H]1O [ISOLICOMOLIDE D] | 2.97 (≈ 10.6 µM) | 2.11 (≈ 7.52 µM) | 2.9 (≈ 10.3 µM)
CCCCCCCCC/C=C1\C(=O)O[C@@](C)(OC)[C@@H]1O [LITSEAKOLIDE G] | 0.97 (≈ 3.41 µM) | 2.73 (≈ 9.6 µM) | 1.94 (≈ 6.82 µM)
CO[C@H](C(=O)[C@@H](O)[C@@H](C)O)[C@@H]1Cc2cc3cc(O[C@H]4C[C@@H](O[C@@H]5C[C@@H](O)[C@H](O)[C@@H](C)O5)[C@H](O)[C@@H](C)O4)c(C)c(O)c3c(O)c2C(=O)[C@H]1O[C@H]1C[C@@H](O[C@@H]2C[C@@H](O)[C@@H](O[C@@H]3C[C@](C)(O)[C@H](O)[C@@H](C)O3)[C@@H](C)O2)[C@H](O)[C@@H](C)O1 [PLICAMYCIN] | 0.06 (≈ 0.0553 µM) | 0.08 (≈ 0.0737 µM) | 0.07 (≈ 0.0645 µM)
CCCCCCCCC/C=C1/C(=O)O[C@@](C)(OC)[C@@H]1O [LITSEAKOLIDE F] | 2.04 (≈ 7.17 µM) | 4.39 (≈ 15.4 µM) | 2.01 (≈ 7.07 µM)
